Laboratory results: ChEMBL document CHEMBL1128472, “Reversible inhibitors of the gastric (H+/K+)-ATPase. 5. Substituted 2,4-diaminoquinazolines and thienopyrimidines” (J Med Chem, 1995)

Columns and labels:
[1] = target: Potassium-transporting ATPase (Sus scrofa, UniProt P19156); assay: Inhibition of K+ stimulated gastric ATPase activity; type: tissue-based, Stomach
In short: (§1)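 K+-stimulated ATPase activity measured in a lyophilized gastric vesicle preparation at pH 7; enzyme concentration estimated at around 2 nM from 32P-ATP binding.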

[2] = target: T1, Potassium-transporting ATPase (Rattus norvegicus) (UniProt P09626+P18598); assay: Inhibition of pentagastrin stimulated gastric acid secretion in anesthetized rat at 10 uM/kg; type: functional; conditions: Stomach; 10 umol/kg
In short: (§2)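 Anaesthetized rat with lumen-perfused stomach; acid secretion induced by pentagastrin; compound given intravenously; inhibition of acid output recorded.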

[3] = tested on: Rattus norvegicus; assay: Inhibition of pentagastrin stimulated gastric acid secretion in anesthetized rat on iv administration of the compound.; type: functional; conditions: Stomach; in short: as §2
[4] = tested on: Canis familiaris; assay: % inhibition of Histamine-stimulated gastric acid secretion in Heidenhain pouch dog at 4 uM/kg, on peroral administration of the compound.; type: functional, Canis lupus familiaris, Stomach
In short: (§3)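 Heidenhain pouch dogs with histamine-stimulated acid secretion; compound given orally as a dry powder in a hard gelatin capsule; inhibition of acid secretion measured.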

[5] = tested on: Canis familiaris; assay: % inhibition of Histamine-stimulated gastric acid secretion in Heidenhain pouch dog at1uM/kg, on iv administration of the compound.; type: functional, Canis lupus familiaris, Stomach
[6] = target: T1, Potassium-transporting ATPase (Rattus norvegicus); assay: Inhibition of pentagastrin stimulated gastric acid secretion in anesthetized rat 10 uM/kg, on iv administration of the compound.; type: functional, organism-based; conditions: Stomach; in short: as §2
[7] = tested on: Canis familiaris; assay: % inhibition of Histamine-stimulated gastric acid secretion in Heidenhain pouch dog 4 uM/kg, on peroral administration of the compound.; type: functional, Canis lupus familiaris, Stomach; in short: as §3
[8] = tested on: Canis familiaris; assay: % inhibition of Histamine-stimulated gastric acid secretion in Heidenhain pouch dog 1 uM/kg, on iv administration of the compound.; type: functional, Canis lupus familiaris, Stomach
[9] = target: T2, Potassium-transporting ATPase (Sus scrofa) (UniProt P18434+P19156); assay: Inhibition of K+ stimulated gastric ATPase activity at 100 uM[…]; type: tissue-based; conditions: Stomach
[10] = tested on: Canis familiaris; assay: Histamine-stimulated gastric acid secretion in Heidenhain pouch dog at 4uM/Kg, on oral administration of the compound
[11] = tested on: Canis familiaris; assay: Histamine-stimulated gastric acid secretion in Heidenhain pouch dog at 1uM/Kg, on iv administration of the compound; type: functional, Canis lupus familiaris, Stomach
[12] = tested on: Canis familiaris; assay: % inhibition of Histamine-stimulated gastric acid secretion in Heidenhain pouch dog at 1 uM/kg; type: functional, Canis lupus familiaris, Stomach
[13] = tested on: Canis familiaris; assay: % inhibition of Histamine-stimulated gastric acid secretion in Heidenhain pouch dog at 4 uM/kg; type: functional, Canis lupus familiaris, Stomach
[14] = tested on: Canis familiaris; assay: % inhibition of Histamine-stimulated gastric acid secretion in Heidenhain pouch dog at 1 umol/kg on iv administration of the compound.; type: functional; conditions: Canis lupus familiaris, Stomach
[15] = tested on: Rattus norvegicus; assay: Inhibition of pentagastrin stimulated gastric acid secretion in anesthetized rat at 10 uM, on iv administration of the compound.; type: functional, Stomach; in short: as §2
[16] = target: T2, Potassium-transporting ATPase (Sus scrofa); assay: Inhibition of K+ stimulated gastric ATPase activity at 100 uM; type: tissue-based; conditions: Stomach; in short: as §1
[17] = tested on: Rattus norvegicus; assay: Inhibition of pentagastrin stimulated gastric acid secretion in anesthetized rat on 10 uM/kg, iv administration of the compound.; type: functional, Stomach; in short: as §2

Chain of Potassium-transporting ATPase (P18434 whole entry): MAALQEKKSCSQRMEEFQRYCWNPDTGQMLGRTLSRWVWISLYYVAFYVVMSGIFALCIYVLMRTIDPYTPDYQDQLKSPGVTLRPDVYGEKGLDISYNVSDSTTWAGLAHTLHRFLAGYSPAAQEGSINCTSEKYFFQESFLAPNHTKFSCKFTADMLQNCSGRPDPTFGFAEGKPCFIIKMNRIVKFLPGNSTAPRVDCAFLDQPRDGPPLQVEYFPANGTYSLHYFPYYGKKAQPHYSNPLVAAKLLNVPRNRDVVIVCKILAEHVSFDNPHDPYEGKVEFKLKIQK
Chain of Potassium-transporting ATPase (P19156 whole entry): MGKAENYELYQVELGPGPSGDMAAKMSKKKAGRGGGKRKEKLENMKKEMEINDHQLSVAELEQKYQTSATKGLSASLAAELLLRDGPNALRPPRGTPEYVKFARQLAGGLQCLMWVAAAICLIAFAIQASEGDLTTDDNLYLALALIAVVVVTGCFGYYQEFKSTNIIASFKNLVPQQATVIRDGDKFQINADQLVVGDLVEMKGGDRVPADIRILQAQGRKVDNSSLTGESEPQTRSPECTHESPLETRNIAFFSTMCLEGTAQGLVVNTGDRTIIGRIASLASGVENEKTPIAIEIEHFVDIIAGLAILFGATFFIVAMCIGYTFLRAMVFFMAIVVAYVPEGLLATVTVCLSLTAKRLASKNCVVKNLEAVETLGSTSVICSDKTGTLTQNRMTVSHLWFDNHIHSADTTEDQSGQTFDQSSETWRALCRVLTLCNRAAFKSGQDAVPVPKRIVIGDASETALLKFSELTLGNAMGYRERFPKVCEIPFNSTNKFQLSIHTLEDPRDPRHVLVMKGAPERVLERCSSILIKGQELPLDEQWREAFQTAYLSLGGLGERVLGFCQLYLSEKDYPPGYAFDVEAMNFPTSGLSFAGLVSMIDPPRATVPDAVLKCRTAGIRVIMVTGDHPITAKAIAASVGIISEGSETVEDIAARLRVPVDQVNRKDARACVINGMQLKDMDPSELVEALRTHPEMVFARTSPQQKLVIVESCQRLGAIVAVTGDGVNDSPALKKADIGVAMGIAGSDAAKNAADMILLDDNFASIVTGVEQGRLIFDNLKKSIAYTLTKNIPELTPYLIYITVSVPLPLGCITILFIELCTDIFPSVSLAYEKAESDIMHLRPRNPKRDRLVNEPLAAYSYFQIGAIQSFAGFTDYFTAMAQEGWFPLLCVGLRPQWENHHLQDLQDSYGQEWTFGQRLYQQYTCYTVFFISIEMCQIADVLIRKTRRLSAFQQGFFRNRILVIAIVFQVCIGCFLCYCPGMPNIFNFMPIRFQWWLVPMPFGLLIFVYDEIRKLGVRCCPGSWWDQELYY

| SMILES | IC50 [1] [µM] | inhibition [2] [%] | also measured |
| --- | --- | --- | --- |
| CNc1nc2c(C)cccc2c2c1CCN2c1ccccc1C | 0.18 | – | – |
| COc1cccc2c(Nc3ccccc3C)ncnc12 | 11.6 | 30 | – |
| Cc1ccccc1Nc1nc(N)nc2ccccc12 | 1.32 | – | ED50 [3]: 48 µmol/kg |
| CN(c1ccccc1)c1nc(Nc2ccccc2)nc2ccccc12 | 0.065 | – | ED50 [3]: 2.35 µmol/kg |
| Cc1ccccc1Nc1nc(N(C)c2ccccc2)c2ccccc2n1 | 0.022 | 79 | Inhibition [4]: 0%; Inhibition [5]: 74% |
| COc1cccc2c(Nc3ccccc3C)nc(NCCc3ccccc3)nc12 | 3.2 | – | – |
| COc1cccc2c(Nc3ccccc3C)nc(N(C)c3ccccc3)nc12 | 0.59 | 37 | – |
| Cc1ccccc1Nc1nc(N2CCCC2)nc2ccccc12 | 2.26 | 17 | – |
| COc1cccc2c(Nc3ccccc3C)nc(N3CCCC3)nc12 | 30 | 31 | – |
| Cc1ccccc1Nc1nc(NCCO)nc2ccccc12 | 4.6 | 21 | – |
| Cc1ccccc1Nc1nc(N(C)c2ccc(O)cc2)c2ccccc2n1 | 0.019 | – | – |
| Cc1cc(F)ccc1Nc1nc(N(C)c2ccccc2)c2cc(OCCCN3CCOCC3)ccc2n1 | 0.37 | – | inhibition [6]: 5% |
| Cc1cc(F)ccc1Nc1nc(N(C)c2ccccc2)c2ccccc2n1 | 0.021 | – | ED50 [3]: 1.94 µmol/kg; Inhibition [7]: 0%; Inhibition [8]: 79% |
| Cc1ccccc1Nc1nc(Nc2ccccc2)c2ccsc2n1 | – | – | inhibition [9]: 27% |
| Cc1ccccc1Nc1nc(N(C)c2ccccc2)c2cccc(O)c2n1 | 0.26 | – | – |
| Cc1cc(F)ccc1Nc1nc(N(C)c2ccccc2)c2ccsc2n1 | 0.13 | – | – |
| CN/C(=N\CCSCc1nc[nH]c1C)NC#N [CIMETIDINE] | – | – | ED50 [10]: 8.5 µmol/kg; ED50 [11]: 1.7 µmol/kg |
| COc1cccc2c(N(C)c3ccccc3)nc(Nc3ccccc3C)nc12 | 0.042 | – | ED50 [3]: 1.39 µmol/kg; Inhibition [12]: 79%; Inhibition [13]: 44% |

| SMILES | IC50 [1] [µM] | inhibition [2] [%] | also measured |
| --- | --- | --- | --- |
| COc1cccc2c(Nc3ccccc3C)nc(N)nc12 | 0.08 | – | ED50 [3]: 7.11 µmol/kg; Inhibition [4]: 0%; inhibition in vivo at 1 µmol/kg [14]: 39% |
| Cc1ccccc1Nc1nc(N(C)c2ccccc2)c2ccsc2n1 | 0.51 | – | – |
| Cc1ccccc1Nc1nc(N)nc2c(C)cccc12 | 0.24 | 48 | – |
| Cc1ccccc1Nc1nc(N(C)c2ccccc2)c2cccc(OCCCN(C)C)c2n1 | 0.021 | – | inhibition [6]: 49%; Inhibition [7]: 25%; Inhibition [8]: 18% |
| Cc1ccccc1Nc1ncnc2ccccc12 | – | – | Inhibition [15]: 9%; inhibition [16]: 28% |
| COc1cccc2c(Nc3ccccc3C)nc(NCc3nccs3)nc12 | 3.8 | 33 | – |
| CN(c1ccccc1)c1nc(N(C)c2ccccc2)c2sccc2n1 | 0.3 | – | – |
| COc1ccc2nc(Nc3ccccc3C)nc(N(C)c3ccccc3)c2c1 | 0.51 | – | inhibition [6]: 46% |
| CCOC(=O)COc1cccc2c(N(C)c3ccccc3)nc(Nc3ccc(F)cc3C)nc12 | 0.13 | – | Inhibition [17]: 39% |
| COc1ccc2nc(Nc3ccc(F)cc3C)nc(N(C)c3ccccc3)c2c1 | 0.25 | – | Inhibition [17]: 27% |
| Cc1cc(F)ccc1Nc1nc(N(C)c2ccccc2)c2cc(OCCN(C)C)ccc2n1 | 1.3 | – | – |
| COc1ccc(N(C)c2nc(Nc3ccccc3C)[n+](C)c3ccccc23)cc1 | 0.028 | – | – |
| Cc1cc(F)ccc1Nc1nc(N(C)c2ccccc2)c2cccc(F)c2n1 | 0.14 | – | – |
| COc1cccc2c(N(C)c3ccccc3)nc(N(C)c3ccccc3)nc12 | 0.074 | – | – |
| CNc1nc(Nc2ccccc2C)c2cccc(OC)c2n1 | 0.64 | 19 | – |
| Cc1ccccc1Nc1nc(Nc2ccccc2C)c2ccccc2n1 | 0.6 | – | – |
| CN(c1ccccc1)c1nc(N)nc2ccccc12 | 3.3 | 17 | – |
| Cc1ccccc1Nc1nc(NCCc2ccccc2)nc2ccccc12 | 0.81 | 31 | – |
